Measured values as given in ChEMBL document CHEMBL1681789, “New bichalcone analogs as NF-κB inhibitors and as cytotoxic agents inducing Fas/CD95-dependent apoptosis” (Bioorg Med Chem, 2011).
Calls of active or inactive are those of the source. The rule behind the calls is not given here.

Tests used:
A549 [1] = assay: Cytotoxicity against human A549 cells at 20 ug/ml after 3 days; type: functional, cell-based
KB [2] = assay: Cytotoxicity against human KB cells at 20 ug/ml after 3 days; type: functional, cell-based
[3] = Inhibition of Nitric oxide synthase activity in mouse BV2 cells assessed as LPS-induced NO production after 24 hrs by Griess reaction; type: cell-based; conditions: BV-2, 24 h
How it was run: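 Murine BV2 microglia were cultured in DMEM with 5% FBS and given 1–50 µM drug with 0.5 µg/mL LPS. Nitrite accumulated in the medium over 24 h was measured by Griess reagent. IC50 values are means ± SEM from 3–6 experiments on different days using different passages.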

HCT-8 [4] = assay: Cytotoxicity against human HCT8 cells at 20 ug/ml after 3 days; type: functional, cell-based
DU-145 [5] = assay: Cytotoxicity against human DU145 cells at 20 ug/ml after 3 days; type: functional, cell-based
BV-2 [6] = assay: Inhibition of NADPH oxidase mediated-ROS production in mouse BV2 cells; type: cell-based
How it was run: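 Compounds were incubated with 50 µg microglial cell homogenate for 20 min at 37 °C in the dark. Superoxide production was started with 200 µM NADPH, and chemiluminescence was followed for 30 min; the AUC represents ROS production. DPI served as positive control.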

A549 [7] = assay: Cytotoxicity against human A549 cells after 3 days; type: functional; conditions: A549, 72 h
How it was run: (§1)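 Seeded at 1500–7500 cells/well; compounds added from DMSO-diluted stock. After 3 days, attached cells were fixed with cold 50% TCA, stained with 0.4% sulforhodamine B and read at 562 nm. EC50 is the concentration reducing growth by 50%, averaged over at least three independent determinations. Cells were grown in RPMI-1640 with […], 0.25% bicarbonate and 10% FBS.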

DU-145 [8] = assay: Cytotoxicity against human DU145 cells after 3 days; type: functional; conditions: DU-145, 72 h; how it was run: as §1
KB [9] = assay: Cytotoxicity against human KB cells after 3 days; type: functional; conditions: 72 h; how it was run: as §1
HCT-8 [10] = assay: Cytotoxicity against human HCT8 cells after 3 days; type: functional; conditions: HCT-8, 72 h; how it was run: as §1
BV-2 [11] = assay: Inhibition of NF-kappaB nuclear translocation in LPS-stimulated mouse BV2 cells at 1 uM by Western blotting; type: cell-based
BV-2 [12] = assay: Reduction in iNOS protein expression in LPS-stimulated mouse BV2 cells at 1 uM by Western blotting

SMILES | Activity (A549 [1]) | Activity (KB [2]) | IC50 [3] [nM] | Activity (HCT-8 [4]) | Activity (DU-145 [5]) | inhibition (BV-2 [6]) | GI50 (A549 [7]) [nM] | GI50 (DU-145 [8]) [nM] | GI50 (KB [9]) [nM] | GI50 (HCT-8 [10]) [nM] | inhibition (BV-2 [11]) | inhibition (BV-2 [12])
O=C(/C=C/c1ccc2c(c1)OCO2)c1ccc(N2CCN(Cc3cc(C(=O)/C=C/c4ccc5c(c4)OCO5)ccc3O)CC2)cc1 | inactive | inactive | 2100 | inactive | inactive | inactive | – | – | – | – | – | –
O=C(/C=C/c1ccccc1)c1ccc(N2CCN(Cc3cc(C(=O)/C=C/c4ccccc4)ccc3O)CC2)cc1 | inactive | inactive | 2800 | inactive | inactive | inactive | – | – | – | – | – | –
COc1cc(C(C)=O)cc(CN2CCN(c3ccc(C(C)=O)cc3)CC2)c1O | inactive | inactive | 15900 | inactive | inactive | inactive | – | – | – | – | – | –
COc1cc(C(=O)/C=C/c2ccccc2Cl)cc(CN2CCN(c3ccc(C(=O)/C=C/c4ccccc4Cl)cc3)CC2)c1O | inactive | inactive | 10900 | inactive | inactive | inactive | – | – | – | – | – | –
Cc1ccc(/C=C/C(=O)c2ccc(N3CCN(Cc4cc(C(=O)/C=C/c5ccc(C)o5)ccc4O)CC3)cc2)o1 | inactive | inactive | 2400 | inactive | inactive | inactive | – | – | – | – | – | –
O=C(/C=C/c1ccccn1)c1ccc(N2CCN(Cc3cc(C(=O)/C=C/c4ccccn4)ccc3O)CC2)cc1 | – | – | 1400 | – | – | inactive | 1080 | 1250 | 1230 | 1260 | – | –
O=C(/C=C/c1cccnc1)c1ccc(N2CCN(Cc3cc(C(=O)/C=C/c4cccnc4)ccc3O)CC2)cc1 | – | – | 300 | – | – | inactive | 1470 | 2190 | 1660 | 1400 | Active | Active
CC(=O)c1ccc(N2CCN(Cc3cc(C(=O)/C=C/c4cccn4C)ccc3O)CC2)cc1 | – | – | 1900 | – | – | inactive | 31200 | > 45100 | 39100 | > 45100 | – | –
COc1ccc(/C=C/C(=O)c2ccc(N3CCN(Cc4cc(C(=O)/C=C/c5ccc(OC)cc5)cc(OC)c4O)CC3)cc2)cc1 | inactive | inactive | 3500 | inactive | inactive | inactive | – | – | – | – | – | –
Cc1ccsc1/C=C/C(=O)c1ccc(N2CCN(Cc3cc(C(=O)/C=C/c4sccc4C)ccc3O)CC2)cc1 | inactive | inactive | 7500 | inactive | inactive | inactive | – | – | – | – | – | –
CC(=O)c1ccc(N2CCN(Cc3cc(C(C)=O)ccc3O)CC2)cc1 | inactive | inactive | 6600 | inactive | inactive | inactive | – | – | – | – | – | –
COc1cc(C(=O)/C=C/c2ccccn2)cc(CN2CCN(c3ccc(C(=O)/C=C/c4ccccn4)cc3)CC2)c1O | – | – | 1600 | – | – | inactive | 1000 | 1300 | 3980 | 700 | – | –
O=C(/C=C/c1ccco1)c1ccc(N2CCN(Cc3cc(C(=O)/C=C/c4ccco4)ccc3O)CC2)cc1 | inactive | inactive | 1700 | inactive | inactive | inactive | – | – | – | – | – | –
COC(=O)[C@@H](N)CCCNC(=N)N[N+](=O)[O-] [L-NAME] | – | – | 18900 | – | – | – | – | – | – | – | – | –
COc1cc(C(=O)/C=C/c2ccccc2)cc(CN2CCN(c3ccc(C(=O)/C=C/c4ccccc4)cc3)CC2)c1O | – | – | 2100 | – | – | inactive | > 35800 | > 35800 | > 35800 | 25800 | – | –
O=C(/C=C/c1ccc(Cl)cc1Cl)c1ccc(N2CCN(Cc3cc(C(=O)/C=C/c4ccc(Cl)cc4Cl)ccc3O)CC2)cc1 | inactive | inactive | 25700 | inactive | inactive | inactive | – | – | – | – | – | –
COc1cc(C(=O)/C=C/c2sccc2C)cc(CN2CCN(c3ccc(C(=O)/C=C/c4sccc4C)cc3)CC2)c1O | inactive | inactive | 3100 | inactive | inactive | inactive | – | – | – | – | – | –
COc1cc(C(=O)/C=C/c2cccs2)cc(CN2CCN(c3ccc(C(=O)/C=C/c4cccs4)cc3)CC2)c1O | inactive | inactive | 2700 | inactive | inactive | inactive | – | – | – | – | – | –
Cn1cccc1/C=C/C(=O)c1ccc(N2CCN(Cc3cc(C(=O)/C=C/c4cccn4C)ccc3O)CC2)cc1 | inactive | inactive | 1200 | inactive | inactive | inactive | – | – | – | – | – | –
CC(=O)c1ccc(N2CCN(Cc3cc(C(=O)/C=C/c4ccc[nH]4)ccc3O)CC2)cc1 | – | – | 1700 | – | – | inactive | 20100 | 17900 | 19000 | 24700 | – | –
CC(=O)O[C@H]1C(=O)[C@@]2(C)[C@H]([C@H](OC(=O)c3ccccc3)[C@]3(O)C[C@H](OC(=O)[C@H](O)[C@@H](NC(=O)c4ccccc4)c4ccccc4)C(C)=C1C3(C)C)[C@]1(OC(C)=O)CO[C@@H]1C[C@@H]2O [PACLITAXEL] | – | – | – | – | – | – | 7.6 | 5.23 | 5.16 | > 100 | – | –
O=C(/C=C/c1ccccc1Cl)c1ccc(N2CCN(Cc3cc(C(=O)/C=C/c4ccccc4Cl)ccc3O)CC2)cc1 | inactive | inactive | 30500 | inactive | inactive | inactive | – | – | – | – | – | –
O=C(/C=C/c1cccs1)c1ccc(N2CCN(Cc3cc(C(=O)/C=C/c4cccs4)ccc3O)CC2)cc1 | – | – | 1900 | – | – | inactive | > 37000 | 29200 | > 37000 | > 37000 | – | –
COc1ccc(/C=C/C(=O)c2ccc(N3CCN(Cc4cc(C(=O)/C=C/c5ccc(OC)cc5)ccc4O)CC3)cc2)cc1 | inactive | inactive | 500 | inactive | inactive | inactive | – | – | – | – | Active | Active
